Results on 1 molecule are retold here after ChEMBL document CHEMBL4229335 (Eur J Med Chem, 2018).

The test system of experiment [1] is Bel-7402. The experiment in a line: Cell cycle arrest in human Bel7402 cells assessed as accumulation of cells at S phase at 0.4 uM after 48 hrs by propidium iodide staining-based flow cytometric analysis (reference value: 12.92%). The experiment is classed as functional. An outline of the steps: (§1)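 Bel-7402 cells were seeded in 6-well plates and grown 24 h at 37 °C. Compound in DMSO was added in triplicate, with DMSO-only controls, for 48 h. Cells were then centrifuged, fixed in 70% ethanol at 4 °C and stained with propidium iodide. DNA content was measured by flow cytometry to give cell-cycle phase distribution.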
(In flow cytometry, cells or beads pass a laser one at a time.)

Experiment [2] has as its system Bel-7402. The experiment can be described thus: Induction of apoptosis in human Bel7402 cells assessed as late apoptotic cells at 1.2 uM after 24 hrs by Annexin V-FITC/propidium iodide staining-based flow cytometric analysis (reference value: 0.96%). The experiment is classed as functional.
Experiment [3] concerns Bel-7402. The experiment can be described thus: Cell cycle arrest in human Bel7402 cells assessed as accumulation of cells at G1 phase at 0.4 uM after 48 hrs by propidium iodide staining-based flow cytometric analysis (reference value: 63.55%). The experiment is classed as functional. The gist of the method:
as §1

The test system of experiment [4] is Bel-7402. The experiment in a line: Induction of apoptosis in human Bel7402 cells assessed as nuclear disintegration at 0.4 to 1.2 uM after 48 hrs by Hoechst […] staining-based fluorescent microscopic analysis. The class given is functional, cell-based. The gist of the method:
(§2)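 Bel-7402 cells were seeded in 6-well plates in 2 mL medium and grown 24 h. Compound was then added for 48 h, with a vehicle control. Nuclei were stained with Hoechst 33258 and examined by fluorescence microscopy for chromatin condensation and nuclear disintegration.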

Experiment [5] deals with Bel-7402. The experiment can be described thus: Induction of apoptosis in human Bel7402 cells assessed as chromatin condensation at 0.4 to 1.2 uM after 48 hrs by Hoechst […] staining-based fluorescent microscopic analysis. The class given is functional, cell-based. The gist of the method:
as §2

For a further experiment, the system named is Bel7402/5-FU. The experiment in a line: Antiproliferative activity against human Bel7402/5-FU cells after 72 hrs by MTT assay. The class given is functional, cell-based. The gist of the method:
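MTT assay with 72 h exposure to graded concentrations in triplicate. MTT solution then DMSO were added, followed by 10 min at room temperature, with absorbance read at 490 nm. IC50 is reported as the mean of three independent experiments. 5-FU served as positive control.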

The test system of experiment [6] is Bel-7402. The experiment can be described thus: Induction of mitochondrial membrane potential loss in human Bel7402 cells at 1.2 uM after 48 hrs by JC-1 dye-based flow cytometric analysis (reference value: 7.20%). The class given is functional. An outline of the steps:
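Bel-7402 cells were exposed in triplicate for 48 h to compound or vehicle. Cells were washed with PBS and stained with JC-1 in the dark. The fraction of cells with collapsed versus intact mitochondrial membrane potential was counted by flow cytometry.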

Experiment [7] deals with Bel-7402. The experiment can be described thus: Induction of apoptosis in human Bel7402 cells assessed as early apoptotic cells at 0.4 uM after 24 hrs by Annexin V-FITC/propidium iodide staining-based flow cytometric analysis (reference value: 1.07%). The class given is functional.
In experiment [8] the test system is Bel-7402. The experiment can be described thus: Cell cycle arrest in human Bel7402 cells assessed as accumulation of cells at S phase at 0.8 uM after 48 hrs by propidium iodide staining-based flow cytometric analysis (reference value: 12.92%). The experiment is classed as functional. The gist of the method: as §1

Activity calls are given as the source filed them. The calls are words filed in the database; no cut-off is given here.

As a reminder, the IC50 is the concentration that inhibits the measured activity by half.

Turning to `C=C1C(=O)[C@@]23C(=O)O[C@H]4CCC(C)(C)[C@H]5[C@H](O)OC[C@@]45[C@@H]2CC[C@@H]1[C@H]3OC(=O)c1ccc(N(CCCl)CCCl)cc1`, the Activity was determined as 15.15% with Bel-7402 [1]; 19.39% in the experiment on Bel-7402 [2]; 66.71% in the experiment on Bel-7402 [3]; 40% in the experiment with Bel-7402 [6]; 11.8% in the experiment on Bel-7402 [7]; 14.42% in the experiment on Bel-7402 [8]. Moreover, the outcome with Bel-7402 [4] and with Bel-7402 [5] was Active. In addition, the IC50 with Bel7402/5-FU was 2070 nM.
